CHRM4 antagonist: antagonists of human muscarinic M4 receptor (CHRM4); 360,000 compounds, 0.73% hits; inhibition, % at 3 µM; P08173; CHO-hM4 cells, ACh EC80, Fluo-8 calcium fluorescence;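 active = inhibition above its plate's cutoff, the mean inhibition of sample wells plus 3 SD, cut at about 27% in these data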;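 also: 0% = acetylcholine EC80 with DMSO and 100% = DMSO without agonist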
M5 antag: CHRM5 antagonism in calcium assay | P08912 | CHO-hM5 cells, Fluo-8 calcium fluorescence, ACh EC80 | inhibition, % at 3 µM | 360,000 compounds, 0.59% hits;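 active = inhibition above a per-plate cutoff, the mean of that plate's test compounds plus 3 SD, cut at about 27% in these data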;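 also: 0% = acetylcholine EC80 with DMSO and 100% = DMSO without agonist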
Target sequence (P08912 whole entry, looked up): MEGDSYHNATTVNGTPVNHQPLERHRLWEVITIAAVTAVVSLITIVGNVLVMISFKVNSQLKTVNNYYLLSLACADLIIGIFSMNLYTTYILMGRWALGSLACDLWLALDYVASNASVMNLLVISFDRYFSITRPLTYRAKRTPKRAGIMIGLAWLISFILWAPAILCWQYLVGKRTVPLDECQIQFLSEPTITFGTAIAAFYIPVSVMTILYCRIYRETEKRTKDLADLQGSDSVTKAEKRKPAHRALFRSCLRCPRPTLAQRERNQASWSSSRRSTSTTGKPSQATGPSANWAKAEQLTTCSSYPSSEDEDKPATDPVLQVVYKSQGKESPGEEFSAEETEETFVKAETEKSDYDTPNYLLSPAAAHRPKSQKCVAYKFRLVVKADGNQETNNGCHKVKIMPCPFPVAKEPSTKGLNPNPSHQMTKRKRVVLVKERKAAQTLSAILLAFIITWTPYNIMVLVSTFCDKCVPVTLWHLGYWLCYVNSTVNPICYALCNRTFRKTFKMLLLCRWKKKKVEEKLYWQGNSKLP
CHRM4 PAM: potentiates acetylcholine response at human M4 receptor; P08173; CHO-K1 hM4/Gqi5, Fluo-8 calcium fluorescence, ACh EC20; 0% = ACh EC20, 100% = maximal ACh; activation, % at 3 µM; 360,000 compounds, 0.4% hits;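 active = activation above its plate's cutoff, the mean activation of sample wells plus 3 SD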
M4 ag: CHRM4 agonism in calcium assay. P08173. CHO-K1 hM4/Gqi5, Fluo-8 calcium fluorescence; vehicle 0%, full acetylcholine response 100%. activation, % at 3 µM. 360,000 compounds, 0.14% hits;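 active = activation above the run mean over all test wells plus 3 SD, cut at about 32% in these data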;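 also: peak over basal fluorescence ratio per well then scaled between controls; 0% = DMSO wells and 100% = acetylcholine at EC100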
CHRM5 PAM: CHRM5 positive allosteric modulation | P08912 | CHO-K1 hM5, Fluo-8 calcium, ACh EC20 PAM; 0% = ACh EC20, 100% = ACh EC100 | activation, % at 3 µM | 360,000 compounds, 0.3% hits | AID 624038;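 active = activation above the run cutoff, the mean activation of all test compounds plus 3 SD, cut at about 18% in these data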
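Probe or stimulus: acetylcholine, EC20 level; Assay system: human M5 receptor in CHO-K1 cells; Schedule: compound preincubation 140 s before EC20 acetylcholine addition; Technique: intracellular calcium via Fluo-8 fluorescence; Dosing: single-point, 3 µM nominal; Read-out basis: percent activation from peak-over-basal fluorescence ratio, scaled EC20-to-EC100 acetylcholine; Repeats: one well per compound, no replicates.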
CHRM5 agonist: CHRM5 agonism in calcium assay. AID 624037. CHO-K1 hM5 cells, Fluo-8 calcium fluorescence; 0% DMSO wells, 100% maximal acetylcholine response. 360,000 compounds, 0.19% hits. activation, % at 3 µM;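 active = activation above the run's mean over test compounds plus 3 SD, cut at about 23% in these data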;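 also: signal is peak over basal fluorescence ratio across the kinetic read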
The depositor's hits bear a star; ! = a repeat was not active. Most compounds without a hit are left out; they make up all but 1.8% or so of the library.

SMILES	CHRM4 antagonist	M5 antag	CHRM4 PAM	M4 ag	CHRM5 PAM	CHRM5 agonist
CC(C)c1ccc(NC(=O)c2ccc(-c3ccnn3C)c3ccoc23)cc1	7	9	-8	7	-8	1
COc1ccc(Br)cc1S(=O)(=O)NNC(=O)c1c(C)nc2ccccn12	-9	-3	3	8	9	-2
CC(=O)c1sc(NC(=O)CCS(=O)(=O)c2ccc(F)cc2)nc1C	-5	-1	-2	1	-6	1
CC(OC(=O)c1cccc(S(=O)(=O)N2CCN(C)CC2)c1)C(=O)Nc1ccc(C(N)=O)cc1 (configuration not stated)	-4	3	5	0	-9	3
CCc1cc2c(Nc3ccc(O)cc3)nc(C)nc2s1	5	11	0	-2	-5	-3
CCOC(=O)c1c(NC(=O)CSc2nnc(-c3ccco3)o2)sc(C(C)=O)c1C	-1	-6	0	2	0	1
CN1C(=O)N(c2ccc(Cl)cc2)C(C)(O)CC1(C)C (configuration not stated)	-5	18	-8	-1	25*	-2
O=C(Nc1ccccc1C(=O)O)c1cc(S(=O)(=O)Nc2ccccc2)ccc1Cl	-9	-4	16*	-2	12	5
O=C1CSC(=S)N1c1ccc(F)c(Cl)c1	4	33*	-7	12	-12	6
Cc1c(N2C(=O)C3C4C=CC(C4)C3C2=O)c(=O)n(-c2ccccc2)n1C (configuration not stated)	-6	4	13	1	9	5
Cc1ccc2nc(NC(=O)c3ccc(OCC4CCCO4)cc3)sc2c1 (configuration not stated)	8	0	-12	12	-12	11
O=C(O)c1nn(CC(=O)N2CCCCCC2)c(=O)c2ccccc12	4	10	-1	0	2	-1
O=C(CCCN1CCOCC1)c1ccc2c(c1)OCCO2	-4	8	5	2	-2	0
Cc1ccc(-c2c(C)n([O-])c3c([n+]2=O)CCCCC3)cc1	2	-2	2	0	3	-3
Fc1cccc(Cl)c1CSC1=NCCS1	-1	0	4	-1	1	-5
COc1ccccc1NC(=O)Nc1nc(C(N)Cc2ccc(Cl)cc2)cs1 (configuration not stated)	34*	9	-4	51*	3	2
OC[C@H]1O[C@@H](c2nc(-c3ccc4[nH]ccc4c3)no2)[C@H](O)[C@@H](O)[C@H]1O	-4	-2	16*	1	3	-1
CCOc1ccc(S(=O)(=O)NCCc2cn3ccccc3n2)cc1	-2	12	16*	2	3	-5
CCC(=O)N1CCc2cc(S(=O)(=O)NCCN3CCCCC3CC)ccc21 (configuration not stated)	-6	-9	1	0	24*	-10
CCCCC(CC)C(=O)NCCCN1CCN(CCCNC(=O)C(CC)CCCC)CC1 (configuration not stated)	34*	-4	-9	-1	-1	-8
COCCNc1ncnc2c1cnn2-c1ccc(Cl)cc1	28*	19	13	6	-4	2
CCc1nnc(SCC(=O)NCCC2=CCCCC2)nc1CC	-1	6	-5	0	-3	-3
O=C(c1cc2c(c(-c3cccc(-c4ccncc4)c3)n1)[C@H](CCO)N(C(=O)c1ccc3c(c1)OCO3)C2)N1CCOCC1	7	1	-2	0	-8	1
N#CCc1ccc(OCCCN2CCC(C(O)(c3ccccc3)c3ccccc3)CC2)cc1	59*	71*	-14	22	-24	-3
COC(=O)c1ccccc1NC(=O)CSc1nc2ccsc2c(=O)n1CCCCC(=O)O	-15	-5	4	0	6	1
SMILES	CHRM4 antagonist	M5 antag	CHRM4 PAM	M4 ag	CHRM5 PAM	CHRM5 agonist
Cc1oc(S(=O)(=O)N2CCCCC2)cc1NC(=O)Nc1ccc(Cl)cc1	1	32*	-24	22	-28	9
O=C(O)C1CCCCC1C(=O)NCc1ccc(F)cc1 (configuration not stated)	-1	-2	34*	0	4	2
COc1ccc(C2c3ccsc3CCN2C(=O)C(C)(C)C)cc1 (configuration not stated)	-16	1	1	-2	14	-12
Cc1nc2ccccc2nc(C)c1=NOCc1cccc(F)c1	-4	10	0	1	5	0
CC1=C(C(=O)OC2CCCCC2)C(c2ccc(N(C)C)cc2)NC(=O)N1 (configuration not stated)	-12	-11	0	-1	7	2
CCOc1ccc2cc(S(=O)(=O)N3CCN(C)CC3)ccc2c1	-2	2	15*	4	2	-6
Cc1cc(C)cc(N(CCC#N)C(=O)CSC2=Nc3ccccc3C3CC=NN23)c1 (configuration not stated)	5	-3	-5	9	13	24*
Cc1cccc(CS(=O)(=O)c2nnc([C@H](Cc3ccccc3)NC(=O)OC(C)(C)C)o2)c1	67*	8	-16	7	1	3
Cc1ccc(Cn2nnc3c(=O)[nH]c(C4CCN(S(=O)(=O)c5ccc(F)cc5)CC4)nc32)cc1	32*	5	-31	-2	-2	-2
CN1C(=O)CSC1=Nc1ccc(F)cc1	-20	6	14*	1	5	-2
CC(OC(=O)CCCN=C1NS(=O)(=O)c2ccccc21)C(=O)N(C)c1ccccc1 (configuration not stated)	-12	3	1	2	2	-1
N#CC(=C1C=CC(=NO)C(Cl)=C1)c1ccc(Cl)cc1	39*	5	-6	2	3	-3
O=C(c1ccc(N2CCCC2=O)cc1)N1CCN(c2ccccc2)CC1	-5	11	6	1	45*	1
COC(=O)c1ccc(/C=N/NC(=O)C2CC(=O)N(c3ccc(OC)cc3)C2)cc1 (configuration not stated)	-25	-14	9	1	7	-3
CC(C)n1cnc2c(N(C)c3ccccc3)nc(N(CCN(C)C)Cc3ccccc3)nc21	5	34*	-4	6	-11	-9
CCn1ccc(C(=O)NC2=C(C#N)CCC2)n1	-2	-1	-2	-1	21*	1
FC(F)Sc1ccc(NC(=S)NC2CCCC2)cc1	11	6	-12	13	-18	3

Screens from PubChem BioAssay.
